Laboratory results reported in ChEMBL document CHEMBL2177069, “Novel peptidomimetic compounds containing redox active chalcogens and quinones as potential anticancer agents” (Eur J Med Chem, 2012).

Experiments:
MCF7 = test: Cytotoxicity against human MCF7 cells; format: functional
Saccharomyces cerevisiae [1] = test: Growth inhibition of PST2-deficient Saccharomyces cerevisiae YDR032C mutant at 20 ug/disc 24 to 48 hrs by agar diffusion assay; format: functional; conditions: read-out: DIZ
In short: (§1)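 S. cerevisiae deletion mutants or wild type grown on YPD, seeded into liquid agar medium at an optical density of 0.1. 6 mm paper discs soaked with methanolic compound solution were placed on the plates and incubated at 30 °C. Growth was checked after 1 and 2 days, and the inhibition zone diameter was recorded in mm.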

NCI-H460 = test: Cytotoxicity against human NCI-H460 cells; format: functional
A498 [2] = test: Cytotoxicity against human A498 cells; format: functional
HCT-116 = test: Cytotoxicity against human HCT116 cells; format: functional
Hs-578T = test: Cytotoxicity against human Hs578T cells; format: functional
HT-29 = test: Cytotoxicity against human HT-29 cells; format: functional
NCI-H23 = test: Cytotoxicity against human NCI-H23 cells; format: functional
[3] = Cytotoxicity against human 786-O cells; format: functional
OVCAR-3 = test: Cytotoxicity against human OVCAR3 cells; format: functional
TK-10 = test: Cytotoxicity against human TK10 cells; format: functional
MDA-MB-231 = test: Cytotoxicity against human MDA-MB-231 cells; format: functional
BT-549 = test: Cytotoxicity against human BT549 cells; format: functional
Saccharomyces cerevisiae [4] = test: Growth inhibition of SOD1-deficient Saccharomyces cerevisiae YJR104C mutant at 20 ug/disc after 24 to 48 hrs by agar diffusion assay; format: functional; conditions: read-out: DIZ; in short: as §1
NCI-H322M = test: Cytotoxicity against human NCI-H322M cells; format: functional
HUVEC = test: Cytotoxicity against human HUVEC cells after 24 hrs by MTT assay; format: cell-based
In short: (§2)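 MTT assay. Cells were seeded at 50,000 cells/mL in medium with 10% fetal calf serum and grown for two days at 37 °C, 10% CO2. Serial dilutions of compound were then added for 24 h. MTT was added (final 0.5 mg/mL) for 2 h, and the formazan was pelleted, washed, dissolved in isopropanol with 0.4% HCl and read at 590 nm. IC50 is the concentration giving 50% of untreated-control absorbance, taken from dose-response curves; mean of two parallel experiments.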

SNB-19 = test: Cytotoxicity against human SNB19 cells; format: functional
SK-MEL-5 = test: Cytotoxicity against human SK-MEL-5 cells; format: functional
Saccharomyces cerevisiae [5] = test: Growth inhibition of wild type Saccharomyces cerevisiae BY4741 at 20 ug/disc after 24 to 48 hrs by agar diffusion assay; format: functional; conditions: read-out: DIZ; in short: as §1
Saccharomyces cerevisiae [6] = test: Growth inhibition of GSH2-deficient Saccharomyces cerevisiae YOL049W mutant at 20 ug/disc after 24 to 48 hrs by agar diffusion assay; format: functional; conditions: read-out: DIZ; in short: as §1
Saccharomyces cerevisiae [7] = test: Growth inhibition of WSC4-deficient Saccharomyces cerevisiae YHL028W mutant at 20 ug/disc 24 to 48 hrs by agar diffusion assay; format: functional; conditions: read-out: DIZ; in short: as §1
Saccharomyces cerevisiae [8] = test: Growth inhibition of RCK1-deficient Saccharomyces cerevisiae YGL158W mutant at 20 ug/disc after 24 to 48 hrs by agar diffusion assay; format: functional; conditions: read-out: DIZ; in short: as §1
DU-145 = test: Cytotoxicity against human DU145 cells; format: functional
SK-OV-3 = test: Cytotoxicity against human SKOV3 cells; format: functional
KM12 = test: Cytotoxicity against human KM12 cells; format: functional
SN12C = test: Cytotoxicity against human SN12C cells; format: functional
COLO 205 = test: Cytotoxicity against human COLO205 cells; format: functional
T47D = test: Cytotoxicity against human T47D cells; format: functional
A498 [9] = test: Cytotoxicity against human A498 cells after 24 hrs by MTT assay; format: functional, cell-based; conditions: A498, 24 h; in short: as §2
SK-MEL-2 = test: Cytotoxicity against human SK-MEL-2 cells; format: functional
SW-620 = test: Cytotoxicity against human SW620 cells; format: functional
CAKI-1 = test: Cytotoxicity against human Caki1 cells; format: functional
UACC-62 = test: Cytotoxicity against human UACC62 cells; format: functional
Saccharomyces cerevisiae [10] = test: Growth inhibition of POS5-deficient Saccharomyces cerevisiae YPL188W mutant at 20 ug/disc after 24 to 48 hrs by agar diffusion assay; format: functional; conditions: read-out: DIZ; in short: as §1
IGROV-1 = test: Cytotoxicity against human IGROV1 cells; format: functional
SR = test: Cytotoxicity against human SR cells; format: functional
Saccharomyces cerevisiae [11] = test: Growth inhibition of COX17-deficient Saccharomyces cerevisiae YLL009C mutant at 20 ug/disc after 24 to 48 hrs by agar diffusion assay; format: functional; conditions: read-out: DIZ; in short: as §1
NCI-H522 = test: Cytotoxicity against human NCI-H522 cells; format: functional
HCC 2998 = test: Cytotoxicity against human HCC2998 cells; format: functional
SF-539 = test: Cytotoxicity against human SF539 cells; format: functional

## CC1=C([Se]CC(OC(=O)[C@@H](CSSC(C)(C)C)NC(=O)C(C)(C)C)C(=O)NCCCCCC(=O)OCc2ccccc2)C(=O)c2ccccc2C1=O (stereo not given in full)
MCF7
  GI50: 3.02 µM
  LC50: 50.1 µM
MCF7; read-out: pTGI (converted)
  TGI: 9.77 µM
Saccharomyces cerevisiae [1]
  zone of inhibition at 20 µg/disc: 11 mm
NCI-H460
  GI50: 0.631 µM
  LC50: 9.55 µM
NCI-H460; read-out: pTGI (converted)
  TGI: 2.51 µM
A498 [2]
  GI50: 1.62 µM
  LC50 (50% lethal concentration): 56.2 µM
A498 [2]; read-out: pTGI (converted)
  TGI: 4.79 µM
HCT-116
  GI50: 1.55 µM
  LC50: 8.91 µM
HCT-116; read-out: pTGI (converted)
  TGI: 3.72 µM
Hs-578T
  GI50: 2.19 µM
  LC50: > 100 µM
Hs-578T; read-out: pTGI (converted)
  TGI: 5.5 µM
HT-29
  GI50: 2.69 µM
  LC50: > 100 µM
HT-29; read-out: pTGI (converted)
  TGI: 7.41 µM
NCI-H23
  GI50: 2.4 µM
  LC50: > 100 µM
NCI-H23; read-out: pTGI (converted)
  TGI: 7.08 µM
[3]; 786-0
  GI50: 2.09 µM
  LC50: 6.31 µM
[3]; 786-0, read-out: pTGI (converted)
  TGI: 3.63 µM
OVCAR-3
  GI50: 1.86 µM
  LC50: 6.17 µM
OVCAR-3; read-out: pTGI (converted)
  TGI: 3.39 µM
TK-10
  GI50: 2.4 µM
  LC50: 8.13 µM
TK-10; read-out: pTGI (converted)
  TGI: 4.47 µM
MDA-MB-231
  GI50: 1.91 µM
  LC50: 9.33 µM
MDA-MB-231; read-out: pTGI (converted)
  TGI: 4.27 µM
BT-549
  GI50: 1.78 µM
  LC50: 5.62 µM
BT-549; read-out: pTGI (converted)
  TGI: 3.16 µM
Saccharomyces cerevisiae [4]
  zone of inhibition at 20 µg/disc: 12 mm
NCI-H322M
  GI50: 0.398 µM
  LC50: > 100 µM
NCI-H322M; read-out: pTGI (converted)
  TGI: 2.29 µM
HUVEC
  IC50: 10 µM
SNB-19
  GI50: 1.1 µM
  LC50: 6.03 µM
SNB-19; read-out: pTGI (converted)
  TGI: 2.57 µM
SK-MEL-5
  GI50: 1.91 µM
  LC50: 5.89 µM
SK-MEL-5; read-out: pTGI (converted)
  TGI: 3.31 µM
Saccharomyces cerevisiae [5]
  zone of inhibition at 20 µg/disc: 0 mm
Saccharomyces cerevisiae [6]
  zone of inhibition at 20 µg/disc: 0 mm
Saccharomyces cerevisiae [7]
  zone of inhibition at 20 µg/disc: 14 mm
Saccharomyces cerevisiae [8]
  zone of inhibition at 20 µg/disc: 0 mm
DU-145
  GI50: 2.14 µM
  LC50: 9.55 µM
DU-145; read-out: pTGI (converted)
  TGI: 4.47 µM
SK-OV-3
  GI50: 1.55 µM
  LC50: 5.5 µM
SK-OV-3; read-out: pTGI (converted)
  TGI: 2.95 µM
KM12
  GI50: 1.78 µM
  LC50: 6.76 µM
KM12; read-out: pTGI (converted)
  TGI: 3.47 µM
SN12C
  GI50: 2 µM
  LC50: 7.59 µM
SN12C; read-out: pTGI (converted)
  TGI: 3.89 µM
COLO 205
  GI50: 1.82 µM
COLO 205; read-out: pLC50 (the source's name) (converted)
  CC50: 6.76 µM
COLO 205; read-out: pTGI (converted)
  TGI: 3.47 µM
T47D
  GI50: 2.19 µM
  LC50: > 100 µM
T47D; read-out: pTGI (converted)
  TGI: 6.46 µM
A498 [9]
  IC50: 13 µM
SK-MEL-2
  GI50: 2.24 µM
  LC50: 39.8 µM
SK-MEL-2; read-out: pTGI (converted)
  TGI: 5.01 µM
SW-620
  GI50: 2.29 µM
  LC50: 15.8 µM
SW-620; read-out: pTGI (converted)
  TGI: 5.25 µM
CAKI-1
  GI50: 2.19 µM
  LC50: 9.33 µM
CAKI-1; read-out: pTGI (converted)
  TGI: 4.57 µM
UACC-62
  GI50: 1.95 µM
  LC50: 8.13 µM
UACC-62; read-out: pTGI (converted)
  TGI: 3.98 µM
Saccharomyces cerevisiae [10]
  zone of inhibition at 20 µg/disc: 0 mm
IGROV-1
  GI50: 1.91 µM
  LC50 (concentration killing 50% of cells): 7.08 µM
IGROV-1; read-out: pTGI (converted)
  TGI: 3.63 µM
SR
  GI50: 3.8 µM
  LC50: > 100 µM
SR; read-out: pTGI (converted)
  TGI: 18.6 µM
Saccharomyces cerevisiae [11]
  zone of inhibition at 20 µg/disc: 0 mm
NCI-H522
  GI50: 1.7 µM
  LC50: 6.17 µM
NCI-H522; read-out: pTGI (converted)
  TGI: 3.24 µM
HCC 2998
  GI50: 2.19 µM
  LC50: 7.24 µM
HCC 2998; read-out: pTGI (converted)
  TGI: 3.98 µM
SF-539
  GI50: 1.91 µM
  LC50: 5.89 µM
SF-539; read-out: pTGI (converted)
  TGI: 3.39 µM
